Laboratory results: ChEMBL document CHEMBL4828755, “A sulfonyl fluoride derivative inhibits EGFRL858R/T790M/C797S by covalent modification of the catalytic lysine” (Eur J Med Chem, 2021)
Activity calls are given as the source filed them. No cut-off for these calls is given here.

What was measured:
[1] = target: T1, Epidermal growth factor receptor (Homo sapiens, UniProt P00533, C797S/L858R/T790M); assay: Inhibition of EGFR L858R/T790M/C797S triple mutant (unknown origin) using fluoresceine-labelled poly-GT peptide as substrate incubated for 1 hr by TR-FRET assay
[2] = target: T1, Epidermal growth factor receptor; assay: Inhibition of EGFR L858R/T790M/C797S triple mutant (unknown origin) using fluoresceine-labelled poly-GT peptide as substrate preincubated with enzyme for 3 hrs followed by substrate and ATP addition by TR-FRET assay
[3] = target: T1, Epidermal growth factor receptor; assay: Inhibition of EGFR L858R/T790M/C797S triple mutant (unknown origin) using […] preincubated with enzyme and ATP at Km for 3 hrs followed by substrate addition and measured after 1 hr by TR-FRET assay
[4] = target: T2, AMP-activated protein kinase, AMPK (Homo sapiens) (UniProt P54646+O43741+P54619+Q9UGJ0+Q9Y478+Q13131+Q9UGI9); assay: Inhibition of human recombinant AMPK at 1 uM by Z'-LYTE assay; assay type: protein-complex assay
Method in brief: (§1)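 Z'-LYTE FRET kinase panel; phosphorylation of a reference peptide measured with ATP at each enzyme's Km. Compounds tested in 1% DMSO at 0.1 and/or 1 μM. Values are means of two independent experiments with standard deviations.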

[5] = target: T3, Aurora kinase A (Homo sapiens) (UniProt O14965); assay: Inhibition of His-tagged human full length recombinant AURKA expressed in baculovirus expression system at 1 uM by Z'-LYTE assay; method in brief: as §1
T3 sequence (whole entry): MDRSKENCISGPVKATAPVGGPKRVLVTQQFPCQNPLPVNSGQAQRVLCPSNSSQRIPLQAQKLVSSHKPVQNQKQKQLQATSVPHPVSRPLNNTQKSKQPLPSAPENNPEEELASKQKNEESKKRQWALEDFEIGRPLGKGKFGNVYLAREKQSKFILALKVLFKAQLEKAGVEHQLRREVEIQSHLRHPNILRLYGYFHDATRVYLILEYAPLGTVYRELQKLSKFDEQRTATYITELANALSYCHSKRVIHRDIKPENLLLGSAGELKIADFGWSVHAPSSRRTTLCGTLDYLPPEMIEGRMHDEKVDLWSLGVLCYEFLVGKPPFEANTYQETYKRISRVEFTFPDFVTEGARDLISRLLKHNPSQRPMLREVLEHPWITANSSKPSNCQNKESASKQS

[6] = target: Cyclin-dependent kinase 5 (Homo sapiens) (UniProt Q00535); assay: Inhibition of GST/His-tagged human full length recombinant CDK5 expressed in baculovirus expression system at 1 uM by Z'-LYTE assay; method in brief: as §1
Chain of Cyclin-dependent kinase 5 (Homo sapiens) (Q00535 whole entry, looked up): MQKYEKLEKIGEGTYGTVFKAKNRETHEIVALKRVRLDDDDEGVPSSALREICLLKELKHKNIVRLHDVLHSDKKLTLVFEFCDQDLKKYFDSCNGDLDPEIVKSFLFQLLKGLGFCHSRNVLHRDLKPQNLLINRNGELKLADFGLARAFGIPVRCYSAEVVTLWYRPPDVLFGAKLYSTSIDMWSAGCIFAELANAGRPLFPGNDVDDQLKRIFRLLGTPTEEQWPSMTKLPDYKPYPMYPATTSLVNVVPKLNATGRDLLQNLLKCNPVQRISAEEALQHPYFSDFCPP

[7] = target: Tyrosine-protein kinase Blk (Homo sapiens) (UniProt P51451); assay: Inhibition of His-tagged human full length recombinant BLK expressed in baculovirus expression system at 1 uM by Z'-LYTE assay; method in brief: as §1
Chain of Tyrosine-protein kinase Blk (Homo sapiens) (P51451 2-505 limits assumed): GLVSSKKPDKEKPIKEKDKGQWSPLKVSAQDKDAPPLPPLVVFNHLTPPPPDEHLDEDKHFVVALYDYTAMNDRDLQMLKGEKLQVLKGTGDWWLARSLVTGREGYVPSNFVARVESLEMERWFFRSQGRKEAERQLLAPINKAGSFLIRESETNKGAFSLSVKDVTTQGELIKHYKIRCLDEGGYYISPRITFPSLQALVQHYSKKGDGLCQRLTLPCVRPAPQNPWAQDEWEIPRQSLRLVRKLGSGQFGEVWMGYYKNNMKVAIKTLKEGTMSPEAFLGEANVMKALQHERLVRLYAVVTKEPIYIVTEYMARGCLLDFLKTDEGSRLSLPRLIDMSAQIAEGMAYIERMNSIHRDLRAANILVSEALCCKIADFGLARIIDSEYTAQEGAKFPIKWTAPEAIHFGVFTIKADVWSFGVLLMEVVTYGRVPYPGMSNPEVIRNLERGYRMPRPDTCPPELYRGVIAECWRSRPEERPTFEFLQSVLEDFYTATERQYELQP

[8] = target: Vascular endothelial growth factor receptor 2 (Homo sapiens) (UniProt P35968); assay: Inhibition of His-tagged human recombinant VEGFR2 (789 to 1356 residues) expressed in baculovirus expression system at 1 uM by Z'-LYTE assay; method in brief: as §1
Chain of Vascular endothelial growth factor receptor 2 (Homo sapiens) (P35968 whole entry, the tested form may be a part): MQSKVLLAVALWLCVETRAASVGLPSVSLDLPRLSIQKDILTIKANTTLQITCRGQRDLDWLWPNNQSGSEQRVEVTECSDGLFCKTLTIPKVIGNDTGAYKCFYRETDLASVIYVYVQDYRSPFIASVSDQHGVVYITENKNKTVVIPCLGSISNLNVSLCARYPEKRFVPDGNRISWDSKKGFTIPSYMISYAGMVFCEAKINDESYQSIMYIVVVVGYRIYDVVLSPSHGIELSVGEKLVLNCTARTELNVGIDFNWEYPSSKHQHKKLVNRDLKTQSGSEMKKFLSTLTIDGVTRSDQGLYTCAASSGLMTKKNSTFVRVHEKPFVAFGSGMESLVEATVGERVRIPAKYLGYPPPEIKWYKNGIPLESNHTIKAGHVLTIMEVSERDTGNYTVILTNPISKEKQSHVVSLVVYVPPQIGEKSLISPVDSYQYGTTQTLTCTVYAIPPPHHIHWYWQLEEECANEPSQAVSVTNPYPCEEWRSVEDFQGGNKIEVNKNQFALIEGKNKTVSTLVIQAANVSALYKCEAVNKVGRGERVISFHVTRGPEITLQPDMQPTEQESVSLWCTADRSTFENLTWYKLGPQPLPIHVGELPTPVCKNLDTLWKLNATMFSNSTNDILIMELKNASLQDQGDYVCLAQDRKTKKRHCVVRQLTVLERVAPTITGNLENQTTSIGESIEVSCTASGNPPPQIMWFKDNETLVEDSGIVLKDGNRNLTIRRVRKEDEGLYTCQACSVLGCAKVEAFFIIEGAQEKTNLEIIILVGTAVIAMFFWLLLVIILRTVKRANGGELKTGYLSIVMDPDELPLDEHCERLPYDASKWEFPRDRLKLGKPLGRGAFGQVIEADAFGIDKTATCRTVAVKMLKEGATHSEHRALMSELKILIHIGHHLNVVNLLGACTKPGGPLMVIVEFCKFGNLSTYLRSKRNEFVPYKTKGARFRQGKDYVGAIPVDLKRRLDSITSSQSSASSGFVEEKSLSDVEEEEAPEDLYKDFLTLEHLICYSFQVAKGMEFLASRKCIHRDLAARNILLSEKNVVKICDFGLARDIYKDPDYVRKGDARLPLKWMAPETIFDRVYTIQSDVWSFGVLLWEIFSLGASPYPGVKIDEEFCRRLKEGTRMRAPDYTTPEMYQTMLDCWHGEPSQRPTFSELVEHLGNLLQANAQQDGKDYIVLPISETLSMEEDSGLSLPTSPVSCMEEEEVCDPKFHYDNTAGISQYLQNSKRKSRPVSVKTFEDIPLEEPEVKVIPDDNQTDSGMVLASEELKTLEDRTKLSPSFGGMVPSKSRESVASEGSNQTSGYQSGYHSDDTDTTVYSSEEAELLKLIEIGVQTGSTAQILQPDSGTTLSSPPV

BaF3 [9] = assay: Cytotoxicity against mouse BaF3 cells harboring EGFR L858R/T790M/C797S triple mutant assessed as inhibition of cell proliferation measured after 72 hrs by MTS assay; assay type: functional, cell-based
Method in brief: (§2)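 Ba/F3 cells carrying the respective EGFR triple mutant, grown in RPMI-1640 with 2 mM glutamine and 10% FBS at 37°C, 5% CO2. Seeded 20000 cells/well and treated the same day with increasing concentrations (DMSO ≤0.1% final). Viability read by MTS after 72 h, expressed as % inhibition versus untreated controls; at least three independent experiments.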

[10] = test system: Epidermal growth factor receptor (Homo sapiens), P00533 [L858R,T790M,C797S]; assay: Ratio of IC50 for EGFR L858R/T790M/C797S triple mutant (unknown origin) using fluoresceine-labelled poly-GT peptide as substrate incubated for 1 hr to IC50 for EGFR L858R/T790M/C797S triple mutant (unknown origin) using fluoresceine-labelled poly-GT peptide as substrate preincubated with enzyme for 3 hrs followed by substrate and ATP addition
[11] = test system: Epidermal growth factor receptor (Homo sapiens), P00533 [L858R,T790M,C797S]; assay: Irreversible inhibiton of EGFR L858R/T790M/C797S triple mutant (unknown origin) assessed as residual enzyme activity using fluoresceine-labelled poly-GT peptide as substrate preincubated with enzyme for 3 hrs at 10XIC50 followed by 100-fold dilution and measured after 30 mins by rapid dilution assay based TR-FRET analysis; details: time 210.0 min
Method in brief: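 It was then diluted 100-fold into Kinase Buffer A containing poly-GT substrate and 9 μM ATP. After 30 min, EDTA quench plus Eu-PY20 were added for 30 min before TR-FRET. Activity is given as % of no-inhibitor control; n = 5.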

[12] = target: RAC-beta serine/threonine-protein kinase (Homo sapiens) (UniProt P31751); assay: Inhibition of His-tagged full length human recombinant AKT2 expressed in baculovirus expression system at 100 nM by Z'-LYTE assay; method in brief: as §1
Chain of RAC-beta serine/threonine-protein kinase (Homo sapiens) (P31751 whole entry): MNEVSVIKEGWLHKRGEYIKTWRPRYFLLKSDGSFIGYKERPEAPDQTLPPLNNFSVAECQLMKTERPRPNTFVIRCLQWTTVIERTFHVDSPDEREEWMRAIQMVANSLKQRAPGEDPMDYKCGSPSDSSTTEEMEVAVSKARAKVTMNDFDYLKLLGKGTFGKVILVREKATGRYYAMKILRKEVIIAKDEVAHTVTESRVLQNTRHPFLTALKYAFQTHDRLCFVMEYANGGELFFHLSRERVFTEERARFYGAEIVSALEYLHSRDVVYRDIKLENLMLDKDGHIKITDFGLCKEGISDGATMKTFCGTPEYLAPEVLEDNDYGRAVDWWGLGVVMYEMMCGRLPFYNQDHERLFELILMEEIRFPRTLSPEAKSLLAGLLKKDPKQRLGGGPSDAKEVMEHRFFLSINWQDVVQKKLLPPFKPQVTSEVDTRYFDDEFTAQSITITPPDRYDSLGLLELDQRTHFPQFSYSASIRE

[13] = target: T2, AMP-activated protein kinase, AMPK (Homo sapiens); assay: Inhibition of human recombinant AMPK at 100 nM by Z'-LYTE assay; assay type: protein-complex assay; method in brief: as §1
[14] = target: T3, Aurora kinase A (Homo sapiens); assay: Inhibition of His-tagged human full length recombinant AURKA expressed in baculovirus expression system at 100 nM by Z'-LYTE assay; method in brief: as §1
[15] = target: Cyclin-dependent kinase 2 (Homo sapiens) (UniProt P24941); assay: Inhibition of human recombinant CDK2 at 100 nM by Z'-LYTE assay; method in brief: as §1
[16] = target: Cyclin-dependent kinase 5 (Homo sapiens) (UniProt Q00535); assay: Inhibition of GST/His-tagged human full length recombinant CDK5 expressed in baculovirus expression system at 100 nM by Z'-LYTE assay; method in brief: as §1
[17] = target: Tyrosine-protein kinase Blk (Homo sapiens) (UniProt P51451); assay: Inhibition of His-tagged human full length recombinant BLK expressed in baculovirus expression system at 100 nM by Z'-LYTE assay; method in brief: as §1
[18] = target: Tyrosine-protein kinase Lck (Homo sapiens) (UniProt P06239); assay: Inhibition of human recombinant LCK at 100 nM by Z'-LYTE assay; method in brief: as §1
Chain of Tyrosine-protein kinase Lck (Homo sapiens) (P06239 2-509 limits assumed): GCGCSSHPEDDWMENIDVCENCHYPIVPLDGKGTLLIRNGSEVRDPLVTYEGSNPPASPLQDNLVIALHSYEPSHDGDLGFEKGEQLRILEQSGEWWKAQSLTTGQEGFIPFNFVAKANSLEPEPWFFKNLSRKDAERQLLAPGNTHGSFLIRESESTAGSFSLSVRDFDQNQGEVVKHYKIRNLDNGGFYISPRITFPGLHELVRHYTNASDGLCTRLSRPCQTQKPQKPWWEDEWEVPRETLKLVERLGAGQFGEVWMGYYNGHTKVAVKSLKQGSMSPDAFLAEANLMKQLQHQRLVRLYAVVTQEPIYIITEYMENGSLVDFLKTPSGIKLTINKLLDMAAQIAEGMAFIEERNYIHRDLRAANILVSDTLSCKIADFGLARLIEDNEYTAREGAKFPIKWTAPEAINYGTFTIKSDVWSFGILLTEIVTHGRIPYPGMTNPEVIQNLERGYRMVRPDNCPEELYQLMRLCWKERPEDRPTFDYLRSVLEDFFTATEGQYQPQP

[19] = target: Proto-oncogene tyrosine-protein kinase Src (Homo sapiens) (UniProt P12931); assay: Inhibition of C-terminal His-tagged human recombinant SRC expressed in baculovirus expression system at 100 nM by Z'-LYTE assay; method in brief: as §1
Chain of Proto-oncogene tyrosine-protein kinase Src (Homo sapiens) (P12931 2-536 limits assumed): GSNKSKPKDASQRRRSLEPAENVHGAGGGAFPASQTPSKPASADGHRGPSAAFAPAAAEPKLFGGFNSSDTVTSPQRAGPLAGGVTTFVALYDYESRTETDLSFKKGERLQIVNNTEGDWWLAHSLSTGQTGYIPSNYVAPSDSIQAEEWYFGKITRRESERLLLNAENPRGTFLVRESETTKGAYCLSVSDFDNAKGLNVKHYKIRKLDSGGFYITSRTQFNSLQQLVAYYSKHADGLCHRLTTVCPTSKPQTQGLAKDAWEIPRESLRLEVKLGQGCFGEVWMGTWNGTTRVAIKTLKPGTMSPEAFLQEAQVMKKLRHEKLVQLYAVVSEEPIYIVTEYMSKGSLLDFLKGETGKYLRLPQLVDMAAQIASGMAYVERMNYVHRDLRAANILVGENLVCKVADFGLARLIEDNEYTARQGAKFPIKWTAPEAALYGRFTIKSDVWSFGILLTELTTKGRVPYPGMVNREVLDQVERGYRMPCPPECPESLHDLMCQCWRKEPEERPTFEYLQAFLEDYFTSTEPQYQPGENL

[20] = test system: Epidermal growth factor receptor (Homo sapiens), P00533 [L858R,T790M,C797S]; assay: Inhibition of EGFR L858R/T790M/C797S triple mutant (unknown origin) expressed in mouse Ba/F3 cells assessed as inhibition of EGF-stimulated receptor phosphorylation at 500 nM incubated for 4 hrs followed by EGF stimulation for 10 mins by western blot analysis; assay type: cell-based; details: BaF3, time 250.0 min
Method in brief: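 Ba/F3 cells expressing EGFR L858R/T790M/C797S were treated for 4 h across increasing concentrations (DMSO ≤0.1%), then stimulated with 100 ng/ml EGF for 10 min. Lysates were immunoblotted for pEGFR (Tyr1068), EGFR and actin.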

BaF3 [21] = assay: Cytotoxicity against mouse BaF3 cells harboring EGFR del19/T790M/C797S triple mutant assessed as inhibition of cell proliferation measured after 72 hrs by MTS assay; assay type: functional, cell-based; method in brief: as §2
[22] = target: Mitogen-activated protein kinase 3 (Homo sapiens) (UniProt P27361); assay: Inhibition of GST-tagged human full length recombinant ERK1 expressed in Escherichia coli at 100 to 1000 nM by Z'-LYTE assay; details: dose 100-1000 nM
Chain of Mitogen-activated protein kinase 3 (Homo sapiens) (P27361 whole entry, the tested form may be a part): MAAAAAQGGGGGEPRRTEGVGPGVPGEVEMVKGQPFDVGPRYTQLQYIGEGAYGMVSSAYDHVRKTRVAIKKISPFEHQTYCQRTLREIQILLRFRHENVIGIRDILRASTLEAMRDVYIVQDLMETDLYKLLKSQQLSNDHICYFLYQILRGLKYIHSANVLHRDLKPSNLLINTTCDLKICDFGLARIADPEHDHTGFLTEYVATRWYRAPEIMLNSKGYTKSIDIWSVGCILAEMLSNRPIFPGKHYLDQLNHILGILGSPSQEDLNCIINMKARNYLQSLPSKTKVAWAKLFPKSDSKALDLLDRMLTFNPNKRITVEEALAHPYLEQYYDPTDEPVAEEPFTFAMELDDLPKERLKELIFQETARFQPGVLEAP

[23] = target: Vascular endothelial growth factor receptor 2 (Homo sapiens) (UniProt P35968); assay: Inhibition of His-tagged human recombinant VEGFR2 (789 to 1356 residues) expressed in baculovirus expression system at 100 to 1000 nM by Z'-LYTE assay; details: dose 100-1000 nM; method in brief: as §1

Compound	IC50 [1] [nM]	IC50 [2] [nM]	Ratio IC50 [10]	Activity [11] [%]	inhibition [12]	inhibition [13]	inhibition [14]	inhibition [15]	inhibition [16]	inhibition [17]	inhibition [18]	inhibition [19]	Activity (BaF3 [21])	also measured
COc1cc(N2CCN(C(C)=O)CC2)ccc1Nc1ncc(Cl)c(Nc2ccc(NCc3ccc(S(=O)(=O)F)cc3)cc2)n1	110	1.5	70	< 25	inactive	inactive	30%	inactive	inactive	inactive	inactive	inactive	inactive	IC50 [3]: 2.8 nM; inhibition [4]: 100%; inhibition [5]: 100%; inhibition [6]: 90%; inhibition [7]: 100%; inhibition [8]: < 25%; IC50 (BaF3 [9]; BaF3, 72 h): 500 nM; inhibition [20]: 100%
C#CCNC(=O)c1cc(Nc2cc(C3CC3)[nH]n2)nc(N2CCN(Cc3ccc(S(=O)(=O)F)cc3)CC2)n1	244	6	40	< 25	Active	Active	Active	Active	Active	Active	Active	Active	Active	Activity (BaF3 [9]): Active; inhibition [22]: inactive; inhibition [23]: inactive
